INS-1E GSIS act: GLuc luminescence reporter in INS-1E cells, primary screen for activators of glucose-dependent secretion of insulin | 370,000 compounds, 0.61% hits | activation, % at 16.6 µM | INS-1E GLuc reporter insulin secretion, 2-3 h;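 active = lowest replicate activation of at least 40%, so every replicate reaches that level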
PDI inh: blocks human protein disulfide isomerase activity; PDI insulin aggregation turbidity, A650, 90 min; inhibition, % at 10 µM; 350,000 compounds, 0.052% hits;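 active = mean inhibition across replicates of 30% or more, whatever share of single replicates reach that level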
Target sequence (P07237 whole entry, looked up): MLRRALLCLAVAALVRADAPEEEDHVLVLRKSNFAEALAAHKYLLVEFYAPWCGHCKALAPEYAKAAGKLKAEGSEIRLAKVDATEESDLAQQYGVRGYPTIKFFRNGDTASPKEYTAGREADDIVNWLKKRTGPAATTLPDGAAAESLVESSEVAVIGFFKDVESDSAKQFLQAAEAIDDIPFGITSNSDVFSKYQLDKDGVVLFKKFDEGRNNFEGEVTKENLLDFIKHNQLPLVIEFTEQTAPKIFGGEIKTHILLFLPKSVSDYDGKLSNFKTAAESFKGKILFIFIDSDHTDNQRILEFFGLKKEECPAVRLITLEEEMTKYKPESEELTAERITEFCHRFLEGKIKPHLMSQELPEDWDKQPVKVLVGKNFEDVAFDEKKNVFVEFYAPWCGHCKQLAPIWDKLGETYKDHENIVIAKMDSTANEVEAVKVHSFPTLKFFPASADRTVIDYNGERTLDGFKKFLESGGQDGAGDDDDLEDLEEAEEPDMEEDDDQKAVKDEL
SIRT5 inh: blocks human SIRT5 desuccinylation of peptide; Q9NXA8; inhibition, % at 15 µM; 330,000 compounds, 1.1% hits; AID 652115; Purified SirT5, succinyl-peptide AMC, trypsin-coupled fluorescence; in the data active = inhibition above about 15%
ERp5 inh: inhibitors of human ERp5 | Q15084 | ERp5 insulin aggregation, absorbance 650 nm, 90 min | inhibition, % at 9.99 µM | 350,000 compounds, 0.05% hits | AID 651711;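 active = mean replicate inhibition above about 25%, with every replicate also reaching it, limit read from the data, passing the limit was not always enough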
S100A4 MyoIIA: blocks human S100A4 binding to myosin IIA peptide | S100A4/TAMRA-MyoIIA peptide fluorescence polarization | AID 652163 | inhibition, % at 10.7 µM | 360,000 compounds, 0.14% hits | P26447;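 active = mean inhibition of at least 70% across replicates, with every replicate also reaching that level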
Target sequence (P26447 whole entry, looked up): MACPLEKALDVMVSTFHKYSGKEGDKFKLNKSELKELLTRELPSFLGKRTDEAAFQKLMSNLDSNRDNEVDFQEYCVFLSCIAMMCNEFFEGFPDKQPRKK
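Test system – S100A4 monomer (human) · Compound – single-point compound testing · Schedule – 5 min incubation before reading · Probe or stimulus – TAMRA-labelled myosin IIA heavy-chain peptide probe, 5 nM · Benchmarks – neutral control DMSO, positive control TFP · Medium – Calcium-containing HEPES buffer, pH 7.2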
Each line names hits and unclear results; the compound was inactive in the other large screens; ! = not confirmed by another sample. An excerpt weighted towards active compounds, which were near 1.5% of everything screened.

CC(C)NC(=O)Nc1ccc2c(c1)C(=O)N([C@H](C)CO)C[C@@H](C)[C@H](CN(C)CC1CCCCC1)OCCCC[C@@H](C)O2	none (no result: PDI inh)
O=C(Nc1ccc(Cl)cc1)Nc1cccc(C(=O)O)c1	none
CCC(=O)N1CC2(C1)CN(C(=O)CN1CCOCC1)[C@@H](CO)c1[nH]c3cc(OC)ccc3c12	none (no result: PDI inh, SIRT5 inh, ERp5 inh, S100A4 MyoIIA)
O=C(Nc1ccc(F)cc1)N[C@@H]1C=C[C@H](CC(=O)N2CCCCC2)O[C@@H]1CO	none (no result: PDI inh)
CC(C)C(=O)Nc1ccc2c(c1)C(=O)N(C)[C@H]1CC[C@@H](CC(=O)NCCc3ccccc3)O[C@@H]1CO2	none (no result: PDI inh, SIRT5 inh, ERp5 inh, S100A4 MyoIIA)
CC(C)[C@H]1C=C(C(=O)NCc2ccccc2)O[C@@H](OCc2ccc(CO)cc2)C1	none (no result: INS-1E GSIS act, PDI inh)
O=C(C[C@H]1C[C@@H]2c3cc(NC(=O)NC4CCCC4)ccc3O[C@@H]2[C@@H](CO)O1)NCc1ccncc1	none (no result: PDI inh)
CCOc1ccc(CCNC(=O)COC(=O)/C=C/c2ccc(OC)c(OC)c2)cc1OCC	none
C[C@@H]1CN([C@H](C)CO)S(=O)(=O)c2ccc(C#Cc3ccccn3)cc2O[C@@H]1CN(C)Cc1cccc(F)c1	SIRT5 inh 27 (no result: PDI inh)
O=C(Nc1cccc(Cl)c1)Nc1cccc(C(=O)O)c1	SIRT5 inh 22.9
CN(C)C(=O)CSc1nnc([C@H](Cc2c[nH]c3ccccc23)NC(=O)OC(C)(C)C)o1	PDI inh 45 (no result: INS-1E GSIS act, SIRT5 inh, ERp5 inh, S100A4 MyoIIA)
Cc1cc(C)c(OCC(=O)NCC(C)(C)N2CCOCC2)c(C)c1	SIRT5 inh 30
CSc1nc(Cl)c(Cc2ccc(OC(C)C)cc2)c(N2CCOCC2)n1	none (no result: SIRT5 inh, ERp5 inh, S100A4 MyoIIA)
COc1ccc(C(=O)N2C[C@@H]3[C@H](c4ccccc42)[C@H](CO)N3C(=O)NC(C)C)cc1	none (no result: PDI inh)
C[C@@H]1CN([C@H](C)CO)C(=O)Cc2cc(NC(=O)CCCCCC(=O)Nc3ccccc3N)ccc2O[C@H]1CN(C)Cc1ccc(Oc2ccccc2)cc1	SIRT5 inh 15 (no result: PDI inh)
CCCNC(=O)N[C@H]1CC[C@@H](CCn2cc(C3CCCC3)nn2)O[C@H]1CO	none (no result: PDI inh, S100A4 MyoIIA)
Cc1ccc(S(=O)(=O)N(C)C[C@@H]2OCCCC[C@H](C)Oc3ccc(NS(=O)(=O)c4ccc(F)cc4)cc3C(=O)N([C@@H](C)CO)C[C@@H]2C)cc1	SIRT5 inh 20 (no result: PDI inh)
CC(=O)N(C)C[C@H]1Oc2ncc(C#Cc3ccccc3F)cc2C(=O)N([C@@H](C)CO)C[C@H]1C	none (no result: PDI inh)
CC1=NCCN1S(=O)(=O)c1c(C(C)C)cc(C(C)C)cc1C(C)C	SIRT5 inh 27
Oc1ccc(/C=C/c2nc(-c3ccccc3O)n(-c3ccccc3)n2)cc1	PDI inh 48 (no result: INS-1E GSIS act, SIRT5 inh, ERp5 inh, S100A4 MyoIIA)
CCOc1cc(/C=N/NC(=O)CCn2nnc3ccccc32)ccc1O	INS-1E GSIS act 78 (no result: SIRT5 inh)
CC(C(=O)Nc1ccc(S(=O)(=O)N2CCOCC2)cc1)N1CCN(c2ccccn2)CC1 (stereo not drawn)	SIRT5 inh 29
Cc1ccc(S(=O)(=O)Nc2ccc3c(c2)C(=O)N([C@@H](C)CO)C[C@H](C)[C@@H](CN(C)C(=O)Nc2ccc(C(F)(F)F)cc2)OCCCC[C@@H](C)O3)cc1	SIRT5 inh 18 (no result: PDI inh)
O=C(C[C@@H]1CC[C@@H](NC(=O)Nc2cccc(F)c2)[C@H](CO)O1)NCC1CCCCC1	none (no result: PDI inh)
O=C(/C=C/C(Cl)(Cl)Cl)Nc1ccc(Cl)cc1	INS-1E GSIS act 170
O=C(c1ccc2c(c1)OCO2)N1CCN(S(=O)(=O)c2ccccc2)CC1	INS-1E GSIS act 46
C[C@@H]1CN([C@@H](C)CO)C(=O)c2cc(NS(=O)(=O)c3ccc(F)cc3)ccc2O[C@@H](C)CCCCO[C@@H]1CN(C)Cc1ccc(C(F)(F)F)cc1	none (no result: PDI inh)
COC(=O)[C@H](Cc1ccccc1)NC(=O)Cn1cnc2c(OCc3ccccc3)ncnc21	none
COc1ccc(C(O)c2nc(-c3ccc(OC)c(OC)c3)cs2)cc1 (stereo not drawn)	INS-1E GSIS act 66
Cc1ccc(S(=O)(=O)Nc2ccc3c(c2)CC(=O)N([C@@H](C)CO)C[C@H](C)[C@H](CN(C)CC2CCCCC2)O3)cc1	SIRT5 inh 16 (no result: PDI inh)
COc1ccc(NC(=O)COc2ccc(C(=O)NC3CCCc4ccccc43)cc2OC)cc1 (stereo not drawn)	INS-1E GSIS act 175.6 (no result: SIRT5 inh, ERp5 inh, S100A4 MyoIIA)
CC(C)c1ccccc1OCC(=O)Nc1ccc2[nH]ncc2c1	SIRT5 inh 18
COc1ccc(C(=O)NC2CCCc3ccccc32)cc1 (stereo not drawn)	none
CCc1nc2ccc(C(=O)N3CCN(CC)CC3)cc2nc1CC	none
CCCCNC(=O)N1CCN(C/C=C/c2ccccc2)CC1	none
C[C@@H]1CCCCO[C@H](CN(C)C(=O)C2CCCCC2)[C@H](C)CN([C@@H](C)CO)C(=O)c2cc(NS(=O)(=O)c3ccc(F)cc3)ccc2O1	SIRT5 inh 16 (no result: PDI inh)
O=C(C[C@H]1C=C[C@@H](NC(=O)C2CCC2)[C@H](CO)O1)NCc1ccncc1	none (no result: PDI inh)
Fc1ccccc1-c1ccc(C2[C@@H]3CN(Cc4ccccc4)C[C@H]2N3)cc1 (stereo partly drawn)	INS-1E GSIS act 47! (no result: PDI inh, SIRT5 inh, ERp5 inh, S100A4 MyoIIA)
COC(=O)C1=C(C)N(Cc2cccc(C(F)(F)F)c2)C(=NCc2ccc3c(c2)OCO3)NC1c1cccc(F)c1 (stereo not drawn)	INS-1E GSIS act 40 (no result: PDI inh)
C[C@@H]1CN([C@H](C)CO)C(=O)c2ccccc2-c2ccccc2CO[C@@H]1CN(C)Cc1ccc2c(c1)OCCN2C	none (no result: PDI inh, SIRT5 inh, ERp5 inh, S100A4 MyoIIA)
C[C@H]1CN([C@@H](C)CO)C(=O)c2cccc(NS(=O)(=O)c3ccc(Cl)cc3)c2O[C@H]1CN(C)C	none (no result: PDI inh)
CCOc1ccccc1NC(=O)COC(=O)C1CC(=O)N(c2c(C)cccc2C)C1 (stereo not drawn)	SIRT5 inh 19
O=C(O)c1ccc(NC2=C/C(=N/S(=O)(=O)c3cccs3)c3ccccc3C2=O)cc1	SIRT5 inh 20
Cc1ccc(-c2csc3ncnc(SCC(N)=O)c23)cc1	INS-1E GSIS act 45
CCC(=O)NC[C@H]1[C@@H](c2ccc(-c3ccccc3)cc2)[C@H](CO)N1C(=O)C1CC1	none (no result: PDI inh)
Cc1noc(C)c1S(=O)(=O)Nc1ccc2c(c1)C(=O)N([C@H](C)CO)C[C@@H](C)[C@H](CN(C)S(=O)(=O)c1cccs1)OCCCC[C@@H](C)O2	none (no result: PDI inh, SIRT5 inh, ERp5 inh, S100A4 MyoIIA)
CCOc1ccc(CCNC(=O)COC(=O)COc2ccc(Br)cc2)cc1OCC	INS-1E GSIS act 69
COc1cccc(C(=O)OCCCOC(=O)c2cccc(OC)c2OC)c1OC	INS-1E GSIS act 42
O=C(c1cc(-c2ccccc2)nc2ccccc12)N1CCCC1	INS-1E GSIS act 44
C[C@H](CO)N1C[C@H](C)[C@@H](CN(C)CC2CCCCC2)Oc2ccc(NS(=O)(=O)c3ccc(Cl)cc3)cc2CC1=O	SIRT5 inh 18 (no result: PDI inh)
C[C@@H]1CN([C@H](C)CO)C(=O)c2cc(NC(=O)Cn3cnnn3)ccc2O[C@@H]1CN(C)S(=O)(=O)c1cn(C)cn1	none (no result: PDI inh)
CN1C(=O)c2cc(NC(=O)c3ccc4c(c3)OCO4)ccc2OC[C@H]2O[C@H](CC(=O)O)CC[C@H]21	none (no result: PDI inh)
COC(=O)/C=C1\OCc2cc(OC)c(OC)cc21	INS-1E GSIS act 55 (no result: PDI inh)
COc1ccc(OCc2n(CC(=O)OC3CC(C)CCC3C(C)C)c3ccccc3[n+]2C)cc1 (stereo not drawn)	INS-1E GSIS act 271
CCC(=O)Nc1ccc2c(c1)C(=O)N(C)C[C@@H](OC)[C@H](C)CN(Cc1ccncc1)[C@H](C)CO2	none (no result: PDI inh)
